In ChEMBL document CHEMBL1134531, “Peptide analogues of a subdominant epitope expressed in ebv-associated tumors: synthesis and immunological activity” (J Med Chem, 2001) one finds half-life data, which are given here for eleven compounds.

As a reminder, the half-life is the time in which the quantity being followed falls by half. A high value points to slow loss.

The nature of data set [1]: Half life to evaluate susceptibility to enzymatic hydrolysis by incubating at 37 degree C in culture medium. In kind it is ADME. In a few lines: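 Peptide (5 mg in acetonitrile/H₂O 1:1, 50 μL) added to 0.5 mL RPMI containing 10% fetal calf serum and incubated at 37 °C for up to 360 min. Reaction stopped with ethanol and centrifuged, then supernatant analysed by RP-HPLC. T1/2 taken from a least-squares linear regression of log nonapeptide concentration versus time, using at least five points.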

Data set [2] in a line: Half life to evaluate susceptibility to enzymatic hydrolysis by incubating at 37 degree C in human plasma. In kind it is ADME. In a few lines:
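Peptide (5 mg in acetonitrile/H₂O 1:1, 50 μL) mixed into 0.5 mL heparinized human plasma and incubated at 37 °C for up to 360 min. Ethanol added to stop the reaction, then centrifugation and RP-HPLC of the supernatant. Half-life obtained by least-squares linear regression of log nonapeptide concentration against time, with at least five time points.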

Residues, ends and D or L forms follow the SMILES beside them. *: point of attachment. X3 = OC[C@H]1O[C@H](*)[C@H](O)[C@H](O)[C@@H]1O

With `CC(C)C[C@H](NC(=O)CNC(=O)[C@H](C)NC(=O)[C@H](CC(C)C)NC(=O)[C@@H](N)Cc1ccc(O)cc1)C(=O)N[C@@H](CC(C)C)C(=O)N[C@H](C(=O)N[C@@H](CC[S+](C)[O-])C(=O)N[C@H](C(=O)O)C(C)C)[C@@H](C)O` (some centres not stated) (HELM PEPTIDE1{Y.L.A.G.L.L.T.[CS(=O)CC[C@H](N[*:1])C(=O)[*:2]].V}$$$$V2.0), the half-life in data set [1] stood at 1.56 h; in data set [2], 0.522 h.

In the case of `CSCC[C@H](NC(=O)[C@@H](NC(=O)[C@H](CC(C)C)NC(=O)[C@H](CC(C)C)NC(=O)CNC(=O)[C@H](C)NC(=O)[C@H](CC(C)C)NC(=O)[C@@H](N)Cc1ccc(O)cc1)[C@@H](C)O)C(=O)N[C@H](CO)C(C)C` (HELM PEPTIDE1{Y.L.A.G.L.L.T.M.[CC(C)[C@@H](CO)N[*:1]]}$$$$V2.0), the half-life in data set [1] is more than 6 h; in data set [2], 1.66 h.

Turning to `CSCC[C@H](NC(=O)[C@@H](NC(=O)[C@H](CC(C)C)NC(=O)[C@H](CC(C)C)NC(=O)CNC(=O)[C@H](C)NC(=O)[C@H](CC(C)C)NC(=O)[C@@H](N)Cc1ccc(O)cc1)[C@@H](C)O)C(=O)N(CC(=O)O)C(C)C` (HELM PEPTIDE1{Y.L.A.G.L.L.T.M.[CC(C)N(CC(=O)O)[*:1]]}$$$$V2.0), the half-life in data set [1] and in data set [2] was more than 6 h throughout.

For `CSCC[C@H](NC(=O)[C@@H](NC(=O)[C@H](CC(C)C)NC(=O)[C@H](CC(C)C)NC(=O)CNC(=O)[C@H](C)NC(=O)[C@H](CC(C)C)NC(=O)[C@@H](N)Cc1ccc(O)cc1)[C@@H](C)O)C(=O)N[C@H](C(=O)O)C(C)C`, the half-life in data set [1] was 1.37 h; in data set [2] it was 0.212 h.

`CSCC[C@H](NC(=O)[C@@H](NC(=O)[C@H](CC(C)C)NC(=O)[C@H](CC(C)C)NC(=O)CNC(=O)[C@H](C)NC(=O)[C@H](CC(C)C)NC(=O)[C@@H](N)Cc1ccc(O)cc1)[C@@H](C)O)C(=O)N(C)[C@H](C(=O)O)C(C)C` (HELM PEPTIDE1{Y.L.A.G.L.L.T.M.[meV]}$$$$V2.0): the half-life in data set [1] and in data set [2] was more than 6 h throughout.

With `CSCC[C@H](NC(=O)[C@@H](NC(=O)[C@H](CC(C)C)NC(=O)[C@H](CC(C)C)NC(=O)CNC(=O)[C@H](C)NC(=O)[C@H](CC(C)C)NC(=O)[C@@H](N)Cc1ccc(O)cc1)[C@@H](C)O)C(=O)N[C@@H](C(=O)O)C(C)C`, the half-life in data set [1] is more than 6 h; in data set [2] it was 4.53 h.

In the case of `CSCCN(CC(=O)N[C@H](C(=O)O)C(C)C)C(=O)[C@@H](NC(=O)[C@H](CC(C)C)NC(=O)[C@H](CC(C)C)NC(=O)CNC(=O)[C@H](C)NC(=O)[C@H](CC(C)C)NC(=O)[C@@H](N)Cc1ccc(O)cc1)[C@@H](C)O` (HELM PEPTIDE1{Y.L.A.G.L.L.T.[CSCCN(CC(=O)[*:2])[*:1]].V}$$$$V2.0), the half-life in data set [1] was more than 6 h; in data set [2], 0.86 h.

With H-YLAGLLTMV-NH2, the half-life in data set [1] was more than 6 h; in data set [2], 0.657 h.

As for `CSCC[C@H](NC(=O)[C@@H](NC(=O)[C@H](CC(C)C)NC(=O)[C@H](CC(C)C)NC(=O)CNC(=O)[C@H](C)NC(=O)[C@H](CC(C)C)NC(=O)[C@@H](N)Cc1ccc(O)cc1)[C@@H](C)O[C@H]1O[C@H](CO)[C@@H](O)[C@@H](O)[C@H]1O)C(=O)N[C@H](C(=O)O)C(C)C` (H-YLAGLLT(X3)MV-OH), the half-life in data set [1] was more than 6 h; in data set [2], 1.01 h.

For the compound `CSCC[C@@H](CN[C@H](C(=O)O)C(C)C)NC(=O)[C@@H](NC(=O)[C@H](CC(C)C)NC(=O)[C@H](CC(C)C)NC(=O)CNC(=O)[C@H](C)NC(=O)[C@H](CC(C)C)NC(=O)[C@@H](N)Cc1ccc(O)cc1)[C@@H](C)O` (HELM PEPTIDE1{Y.L.A.G.L.L.T.[CSCC[C@@H](CN[C@H](C(=O)O)C(C)C)N[*:1]]}$$$$V2.0), the results for the half-life in data set [1] and in data set [2] were more than 6 h and 5.07 h, respectively.

For the compound `CSCC[C@@H](NC(=O)[C@@H](NC(=O)[C@H](CC(C)C)NC(=O)[C@H](CC(C)C)NC(=O)CNC(=O)[C@H](C)NC(=O)[C@H](CC(C)C)NC(=O)[C@@H](N)Cc1ccc(O)cc1)[C@@H](C)O)C(=O)N[C@H](C(=O)O)C(C)C`, the half-life is more than 6 h in data set [1] and 0.597 h in data set [2].
